Article PMC5110259 (Clinical cancer drugs, 2016)

Legend:
DNS cytotoxicity assay [1] = format: cell-based; details: human, CEM cells vs Hs-27 cells
How it was run: (§1)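 Suspension cells plated at 10,000/well and exposed 20 h (footnote: 24 h) to graded concentrations in 1% v/v DMSO. Hoechst 33342/PI (1 μg/ml each) added for the final hour, then 3x3-field imaging. Dead cells were double-stained nuclei, DMSO background subtracted. CC50 by linear regression, triplicate. SCI = CC50 non-cancerous / CC50 cancer, using Hs-27 in the table and Hs-27, MCF-10A and CCD-112CoN for Jurkat.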

CEM = assay: DNS cytotoxicity assay; format: cell-based; details: Homo sapiens, CCRF-CEM, 24 h, read-out: Cytotoxic concentration 50% (CC50)
How it was run: as §1

DNS cytotoxicity assay [2] = format: cell-based; details: human
How it was run: as §1

Jurkat = assay: DNS cytotoxicity assay; format: cell-based; details: Homo sapiens, Jurkat, 24 h, read-out: Cytotoxic concentration 50% (CC50)
How it was run: as §1

DNS cytotoxicity assay [3] = format: cell-based; details: human, Nalm 6 cells vs Hs-27 cells
How it was run: as §1

Nalm 6 = assay: DNS cytotoxicity assay; format: cell-based; details: Homo sapiens, NALM-6, 24 h, read-out: Cytotoxic concentration 50% (CC50)
How it was run: as §1

DNS cytotoxicity assay [4] = format: cell-based; details: human, Ramos cells vs Hs-27 cells
How it was run: as §1

Ramos = assay: DNS cytotoxicity assay; format: cell-based; details: Homo sapiens, Ramos, 24 h, read-out: Cytotoxic concentration 50% (CC50)
How it was run: as §1

DNS cytotoxicity assay [5] = format: cell-based; details: human, CCD-112CoN non-cancerous colon fibroblasts
How it was run: (§2)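 DNS imaging assay. Adherent cells seeded at 5,000/well, incubated 20 h (table footnote says 24 h) with several compound concentrations in 1% v/v DMSO final. Hoechst 33342 and PI (1 μg/ml each, final) added 1 h before imaging 3x3 fields at 20x. Dead cells = Hoechst/PI co-localized nuclei. Values corrected by subtracting the mean % dead of six DMSO wells. CC50 by linear regression, triplicate.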

DNS cytotoxicity assay [6] = format: cell-based; details: human, Hs-27 non-cancerous foreskin fibroblasts
How it was run: as §2

DNS cytotoxicity assay [7] = format: cell-based; details: human, MCF-10A non-cancerous mammary epithelial cells
How it was run: as §2

Jurkat cells [8] = assay: Apoptosis assay via annexin V-FITC/PI staining, Jurkat; format: cell-based, human; details: 24 h; for apoptosis (phosphatidylserine externalization, annexin V-FITC positive cells): 1 μM, flow cytometry
How it was run: (§3)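 Annexin V-FITC/PI co-staining read by flow cytometry after 24 h exposure. Excitation was at 488 nm, with FITC read on FL1 and PI on FL2. Cells that were PI-positive but annexin-negative were scored as necrotic. Controls were untreated cells, 1% v/v DMSO, 300 μM H2O2, and curcumin and EF-24 at 1 μM. Triplicates; compared with curcumin by Student's t-test.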

Nalm-6 cells = assay: Apoptosis assay via annexin V-FITC/PI staining, Nalm-6; format: cell-based, human; details: 24 h; for apoptosis (phosphatidylserine externalization, annexin V-FITC positive cells): 1 μM, flow cytometry
How it was run: as §3

Jurkat cells [9] = assay: Mitochondrial membrane potential assay; format: cell-based, human; details: 1 μM, 7 h, JC-1, flow cytometry
How it was run: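 Jurkat at 3x10^4 cells per mL per well (24-well) exposed 7 h to 1 μM. JC-1 then added, 30 min at 37 °C, followed by flow cytometry of ~10,000 events. 50 μM CCCP served as depolarization control, with 1% DMSO and untreated controls. Triplicates, t-test vs DMSO.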

[10] = tested on: caspase-3/7 in Jurkat cells; assay: Caspase-3/7 activity assay; format: cell-based, human; details: 1 μM, 20 h, NucView 488, flow cytometry
How it was run: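 Jurkat seeded at 100 cells/μL (24-well) and treated 20 h with 1 μM. Active caspase-3/7 detected in live cells with the NucView 488 fluorogenic substrate by flow cytometry, ~10,000 events per sample. Positive controls were 2 μg/ml camptothecin and 10 μM curcumin, plus DMSO and untreated controls. Triplicates, t-test vs DMSO.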

[11] = tested on: leukemia and lymphoma neoplasms; assay: DNS cytotoxicity screen at 1 μM, leukemia/lymphoma panel; format: cell-based; details: human leukemia/lymphoma cell lines
[12] = tested on: non-malignant MCF-10A and Hs-27 cell lines; assay: DNS cytotoxicity screen at 1 μM, non-malignant cells; format: cell-based; details: 20 h
How it was run: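 Single-concentration DNS screen: 1 μM in 1% v/v DMSO for 20 h. Hoechst 33342 and PI (1 μg/ml each) added 1 h before automated imaging. Percent dead was calculated from co-stained nuclei out of total nuclei per well. Controls were 300 μM H2O2, 1% DMSO and untreated wells. Run in triplicate and shown as heat map.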

| SMILES | selectivity ratio at 20 h (DNS cytotoxicity assay [1]) | CC50 (CEM) | selectivity ratio at 20 h (DNS cytotoxicity assay [2]; Jurkat cells vs Hs-27 cells) | CC50 (Jurkat) | selectivity ratio at 20 h (DNS cytotoxicity assay [3]) | CC50 (Nalm 6) | selectivity ratio at 20 h (DNS cytotoxicity assay [4]) | CC50 (Ramos) | CC50 at 24 h (DNS cytotoxicity assay [5]) | CC50 at 24 h (DNS cytotoxicity assay [6]) | CC50 at 24 h (DNS cytotoxicity assay [7]) | apoptosis (phosphatidylserine externalization, annexin V-FITC positive cells) (Jurkat cells [8]) | apoptosis (phosphatidylserine externalization, annexin V-FITC positive cells) (Nalm-6 cells) | also measured |
| --- | --- | --- | --- | --- | --- | --- | --- | --- | --- | --- | --- | --- | --- | --- |
| CCN(CC)CCOc1ccc(C(=O)Oc2ccc(C=C3CN(C)CC(=Cc4ccc(OC(=O)c5ccc(OCCN(CC)CC)cc5)cc4)C3=O)cc2)cc1 [Compound 1, 3,5-bis{4-[4-(2-diethylaminoethoxy)phenylcarbonyloxy]benzylidene}-1-methyl-4-piperidone] | 8.1 | 0.59 ± 0.03 µM | 11.1 | 0.43 ± 0.02 µM | 5.6 | 0.86 ± 0.03 µM | 6.7 | 0.71 ± 0.01 µM | 4.68 ± 0.83 µM | 4.78 ± 0.03 µM | 15.6 ± 0.14 µM | ~ 70% | ~ 50% | selectivity ratio at 20 h (DNS cytotoxicity assay [2]): > 10; selectivity ratio at 20 h (DNS cytotoxicity assay [2]; Jurkat cells vs CCD-112CoN cells): 10.9; selectivity ratio at 20 h (DNS cytotoxicity assay [2]; Jurkat cells vs MCF-10A cells): 36.3; apoptotic activity as compared with curcumin (Jurkat cells [8]; both compounds at 1 μM): 10 fold; apoptotic activity as compared with curcumin (Nalm-6 cells; both compounds at 1 μM): 22.3 fold; mitochondrial depolarization (Jurkat cells [9]): ~ 80%; caspase-3/7 activation (active caspase 3/7-positive cells) [10]: > 90%; in vitro cytotoxic concentration compared with curcumin [11]: approximately ten times more effective than curcumin; toxicity to non-malignant cell lines (heat map) [12]: low toxicity |
| COc1cc(/C=C/C(=O)CC(=O)/C=C/c2ccc(O)c(OC)c2)ccc1O [Curcumin, reference compound] | 1.4 | 10.6 ± 0.06 µM | 1.4 | 10.86 ± 0.04 µM | 1.4 | 11 ± 0.2 µM | 1.7 | 9.25 ± 0.37 µM | 15.8 ± 0.13 µM | 15.3 ± 0.38 µM | 14.1 ± 0.66 µM | did not induce significant PS externalization | did not induce significant PS externalization |  |
